Laboratory results published in paper PMC5665024 (Chemical research in toxicology, 2017).
Where two headings read alike, the source gives them in different places. Values belong to the molecule of their own block, whether it stands above or below them.

Legend:
[1] = system: GM12878 cells; experiment: MTS assay of cell proliferation, GM12878; type: cell-based, human; details: for IC50: Homo sapiens
Outline: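 Lymphoblasts grown in RPMI 1640 with 15% FBS at 37 °C and 5% CO2. Plated at 5 × 10^3 per well, grown 24 h, then exposed 24 or 72 h to test compound alone or with 10 μM lignan inhibitor added. DMSO 0.2% final; vehicle controls. MTS/PMS in PBS pH 7.2 for 4 h at 37 °C; A492; cell-free background. Triplicate; normalized absorbance fitted for IC50 with 95% CI.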

[2] = system: A549 cells; experiment: MTS assay of cell proliferation, A549; type: cell-based, human; details: for IC50: Homo sapiens
Outline: (§1)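 Cells grown in DMEM with 10% FBS at 37 °C and 5% CO2. Plated at 5 × 10^3 per well, grown 24 h, then exposed 24 or 72 h to test compound alone or in pairs: 10 μM bleomycin-type or 250 μM alkylating agent added to the lignan, or 10 μM lignan added to either. DMSO 0.2% final; vehicle controls. MTS/PMS for 4 h; A492; cell-free background. Triplicate; IC50 fit, 95% CI.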

[3] = system: MCF7 cells; experiment: MTS assay of cell proliferation, MCF7; type: cell-based, human; details: for IC50: Homo sapiens; for decrease of EC50 due to HNL/BLM combination: MCF7, combination with honokiol (10 μM)
Outline: as §1

[4] = system: PANC1 cells; experiment: MTS assay of cell proliferation, PANC1; type: cell-based, human; details: for IC50: Homo sapiens
Outline: as §1

[5] = system: UACC903 cells; experiment: MTS assay of cell proliferation, UACC903; type: cell-based, human; details: for IC50: Homo sapiens; for decrease of EC50 due to HNL/BLM combination: UACC903, combination with honokiol (10 μM)
Outline: as §1

[6] = system: human cancer cell lines A549, MCF7, PANC-1, UACC903; experiment: MTS assay of cell proliferation, cell lines not specified; type: cell-based; details: combination with honokiol, cell line not specified
Outline: as §1

[7] = biological target: pol β; details: linear mixed-mode inhibition mechanism; cited from earlier work
[8] = PANC1, combination with honokiol (10 μM)

IC50 ([2]; A549, 24 h, read-out: −log(IC50) (95% CI), A549, 24 h, tested compound alone (converted)): 398 µM
IC50 ([2]; A549, 72 h, read-out: −log(IC50) (95% CI), A549, 72 h, tested compound alone (converted)): 251 µM
IC50 ([3]; MCF7, 24 h, read-out: −log(IC50) (95% CI), MCF7, 24 h, tested compound alone (converted)): 501 µM
IC50 ([3]; MCF7, 72 h, read-out: −log(IC50) (95% CI), MCF7, 72 h, tested compound alone (converted)): 200 µM
IC50 ([4]; PANC-1, 24 h, read-out: −log(IC50) (95% CI), PANC1, 24 h, tested compound alone (converted)): 316 µM
IC50 ([4]; PANC-1, 72 h, read-out: −log(IC50) (95% CI), PANC1, 72 h, tested compound alone (converted)): 158 µM
decrease of EC50 due to HNL/TMZ combination [4, 8]: up to three-fold
decrease of EC50 due to HNL/TMZ combination [6]: up to three-fold
decrease of EC50 due to HNL/TMZ combination ([6]; listed as temozolomide): three-fold
Molecule: Cn1nnc2c(C(N)=O)ncn2c1=O [TMZ, temozolomide]
IC50 ([1]; 24 h, read-out: −log(IC50) (95% CI), GM12878, 24 h, tested compound alone (converted)): < 1000 µM
IC50 ([1]; 72 h, read-out: −log(IC50) (95% CI), GM12878, 72 h, tested compound alone (converted)): 316 µM
IC50 ([5]; UACC-903, 24 h, read-out: −log(IC50) (95% CI), UACC903, 24 h, tested compound alone (converted)): 631 µM
IC50 ([5]; UACC-903, 72 h, read-out: −log(IC50) (95% CI), UACC903, 72 h, tested compound alone (converted)): 316 µM

Molecule: C=C(C)[C@@H]1CC[C@]2(C)[C@H](CC=C3[C@@H]4C[C@@](C)(C(=O)O)CC[C@]4(C)CC[C@]32C)[C@@]1(C)CCC(=O)O [koetjapic acid]
Ki [7]: low micromolar range

Molecule: bleomycin [BLM]
−log(IC50) (95% CI) ([1]; GM12878, 24 h, supplemented with 10 μM HNL): 4.2 (4.0, 4.3)
−log(IC50) (95% CI) ([1]; GM12878, 24 h, tested compound alone): 4.1 (3.91, 4.3)
−log(IC50) (95% CI) ([1]; GM12878, 72 h, supplemented with 10 μM HNL): 4.20 (4.0, 4.4)
−log(IC50) (95% CI) ([1]; GM12878, 72 h, tested compound alone): 4.1 (4.0, 4.3)
−log(IC50) (95% CI) ([2]; A549, 24 h, supplemented with 10 μM HNL): 5.30 (5.18, 5.43)
−log(IC50) (95% CI) ([2]; A549, 24 h, tested compound alone): 4.8 (4.7, 5.0)
−log(IC50) (95% CI) ([2]; A549, 72 h, supplemented with 10 μM HNL): 5.6 (5.5, 5.7)
−log(IC50) (95% CI) ([2]; A549, 72 h, tested compound alone): 5.2 (5.0, 5.3)
−log(IC50) (95% CI) ([3]; MCF7, 24 h, supplemented with 10 μM HNL): 6.0 (5.7, 6.2)
−log(IC50) (95% CI) ([3]; MCF7, 24 h, tested compound alone): 4.9 (4.8, 5.0)
−log(IC50) (95% CI) ([3]; MCF7, 72 h, supplemented with 10 μM HNL): 6.3 (6.1, 6.6)
−log(IC50) (95% CI) ([3]; MCF7, 72 h, tested compound alone): 5.3 (5.2, 5.4)
decrease of EC50 due to HNL/BLM combination [3]: up to 10 fold
decrease of EC50 due to HNL/BLM combination ([3]; listed as bleomycin): 10 fold
−log(IC50) (95% CI) ([4]; PANC1, 24 h, supplemented with 10 μM HNL): 5.9 (5.7, 6.2)
−log(IC50) (95% CI) ([4]; PANC1, 24 h, tested compound alone): 4.9 (4.7, 5.1)
−log(IC50) (95% CI) ([4]; PANC1, 72 h, supplemented with 10 μM HNL): 6.09 (5.9, 6.3)
−log(IC50) (95% CI) ([4]; PANC1, 72 h, tested compound alone): 5.2 (5.0, 5.3)
decrease of EC50 due to HNL/BLM combination [4, 8]: up to 10 fold
decrease of EC50 due to HNL/BLM combination ([4]; PANC1, combination with honokiol (10 μM), listed as bleomycin): 10 fold
−log(IC50) (95% CI) ([5]; UACC903, 24 h, supplemented with 10 μM HNL): 5.5 (5.4, 5.7)
−log(IC50) (95% CI) ([5]; UACC903, 24 h, tested compound alone): 4.9 (4.7, 5.0)
−log(IC50) (95% CI) ([5]; UACC903, 72 h, supplemented with 10 μM HNL): 6.3 (6.0, 6.5)
−log(IC50) (95% CI) ([5]; UACC903, 72 h, tested compound alone): 5.22 (5.1, 5.4)
decrease of EC50 due to HNL/BLM combination [5]: up to 10 fold
decrease of EC50 due to HNL/BLM combination ([5]; listed as bleomycin): 10 fold
